Screening data (PubChem)
The list is not random: actives were taken first. Their share in the collection is about 1.1%.
Furin inh: human furin inhibitors, primary screen, biochemical, fluorescence intensity | P09958 | AID 463115, 2010 | hit rate 0.061% among 220,000 | purified furin, fluorogenic substrate cleavage | inhibition, % at 20 µM or 30 µM; in the data active = inhibition above about 25%
thrombin 1536: human alpha-thrombin inhibitors, primary screen, counter-screen for coagulation protease inhibitor project, biochemical, 1536-well, fluorogenic AMC substrate. Boc-VPR-AMC fluorogenic substrate cleavage. inhibition, % at 5 µM. Prothrombin (Homo sapiens), P00734. hit rate 0.26% among 220,000;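 active = inhibition at or above 40%; inactive = inhibition below 40%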;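 also: 0% = enzyme with no compound and 100% = wells without enzyme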
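Material: human alpha-thrombin protein; Also added: Boc-VPR-AMC substrate, 15 µM final; Timing: enzyme reaction carried out at room temperature; Signal: fluorescence, ex 355 nm, em 460 nm; Measure: % inhibition of thrombin; Controls: enzyme without compound as high, wells lacking enzyme as low.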
FXIIa inh: human FXIIa protease inhibitors, primary screen, biochemical, 1536-well; hit rate 0.3% among 220,000; Coagulation factor XII (Homo sapiens), P00748; inhibition, % at 5 µM; AID 800, 2007; purified FXIIa, Boc-QGR-AMC fluorogenic substrate, 2 h; in the data active = inhibition above about 40%;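 also: 0% = enzyme with no compound and 100% = blank without enzyme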
hK5 inh: human KLK5 protease inhibitors, primary screen, biochemical, 1536-well. Kallikrein-5 (Homo sapiens), Q9Y337. recombinant hK5, fluorogenic AMC substrate cleavage. hit rate 0.59% among 210,000. inhibition, % at 5 µM;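 active = inhibition of 40% or more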;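 also: 0% = enzyme controls without compound and 100% = no-enzyme blanks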
FXIa inh 1536: human FXIa protease inhibitors, primary screen, biochemical, 1536-well | Coagulation factor XI (Homo sapiens), P03951 | purified FXIa, Boc-Glu-Ala-Arg-AMC fluorogenic substrate | inhibition, % at 5 µM | hit rate 0.14% among 220,000;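 active = inhibition of at least 40%; inactive = inhibition below 40%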;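 also: fluorescence of freed AMC excited at 355 nm; 0% = enzyme without compound and 100% = no enzyme blank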
Target sequence (P03951 19-387 limits assumed): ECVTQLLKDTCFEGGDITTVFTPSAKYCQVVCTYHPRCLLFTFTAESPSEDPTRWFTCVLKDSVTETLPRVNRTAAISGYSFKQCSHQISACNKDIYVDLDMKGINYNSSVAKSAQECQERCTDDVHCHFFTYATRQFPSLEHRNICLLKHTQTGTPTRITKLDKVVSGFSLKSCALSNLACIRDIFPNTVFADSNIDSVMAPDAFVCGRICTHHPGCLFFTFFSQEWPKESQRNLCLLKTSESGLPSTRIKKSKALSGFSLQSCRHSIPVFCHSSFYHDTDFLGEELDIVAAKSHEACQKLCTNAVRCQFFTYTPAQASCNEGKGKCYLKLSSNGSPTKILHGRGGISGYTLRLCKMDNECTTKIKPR
Target sequence (P03951 388-625 limits assumed): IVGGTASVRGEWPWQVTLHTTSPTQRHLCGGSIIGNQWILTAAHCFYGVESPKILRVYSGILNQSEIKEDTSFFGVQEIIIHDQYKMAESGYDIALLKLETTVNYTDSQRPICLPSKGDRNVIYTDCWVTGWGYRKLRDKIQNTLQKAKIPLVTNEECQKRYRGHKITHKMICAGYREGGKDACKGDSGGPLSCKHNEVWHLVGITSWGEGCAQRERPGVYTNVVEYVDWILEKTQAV
Active calls of the source: *; . = no result shown.

SMILES | Furin inh | thrombin 1536 | FXIIa inh | hK5 inh | FXIa inh 1536
CC(=O)NC(Cc1ccc(F)cc1)C(=O)NC1CCN(c2ncccc2[N+](=O)[O-])CC1 (stereo unspecified) | -23.0 | -2.0 | . | 5.2 | 1.4
O=C(Nc1ccc(Cl)cc1)OCc1cn(-c2ccc(Cl)cc2)nn1 | -19.5 | -0.7 | -3.9 | 3.3 | -1.1
CC1(C)OC(=CC=Nc2ccc(Cl)cc2)OC1(C)C | 2.9 | 2.5 | 44.9* | 16.2 | 28.4
O=C(c1cccs1)n1nc(-c2cccnc2)nc1NCc1ccco1 | -15.6 | 83.2* | 11.9 | -6.4 | 16.9
O=c1c2ccccc2nc2n1CCC2 | -30.1 | -2.1 | 14.0 | 59.8* | 4.4
COc1cc(CNC(C)(C)CO)ccc1OCC(=O)Nc1ccc(Br)cc1 | -19.9 | 2.8 | 8.8 | 41.7* | -6.8
CCCCCCCc1c(O)nc(SCCN(C)C)[nH]c1=O | -5.9 | 7.5 | 32.7 | 21.1 | 68.8*
N/C(=N\OC(=O)CSc1ccccc1)c1ccc([N+](=O)[O-])cc1 | 3.1 | 2.6 | 16.4 | -13.6 | 10.0
Cc1ccc(S(=O)(=O)N(Cc2ccccc2)c2ccccc2C(=O)Nc2ccccc2C(=O)NCc2ccco2)cc1 | -21.3 | -2.2 | 5.9 | -9.5 | 1.6
COc1ccc(N(CC(=O)NCCC2=CCCCC2)S(=O)(=O)c2c(C)[nH]c(=O)[nH]c2=O)cc1 | 3.7 | 13.4 | 10.4 | 39.1 | 5.1
O=C(NC(=S)NC1CCSC1=O)c1ccccc1Cl (stereo unspecified) | -23.7 | 4.5 | 12.3 | 4.1 | 0.4
S=C(NCc1ccccc1)NNc1nc2ccccc2[nH]1 | -22.7 | 0.3 | 6.8 | 12.1 | -0.6
CCOC(=O)Cn1cnc2c(nnn2-c2ccc(C)cc2)c1=O | -10.3 | 3.0 | 6.7 | 0.5 | -2.9
CCn1c(SCC(=O)c2ccccc2)nnc1-c1cnccn1 | -16.5 | 15.7 | 4.5 | 42.8* | 17.6
C=CCOc1ccc(/C(O)=C2\C(=O)C(=O)N(CCCOC)C2c2ccncc2)cc1 (stereo unspecified) | 0.0 | 41.3* | 21.7 | 31.4 | 13.1
O=C1NC(=O)C2(COC(c3cccc([N+](=O)[O-])c3)OC2)S1 (stereo unspecified) | -25.7 | -3.9 | 5.5 | 0.2 | -3.0
COc1ccc(N(C(=O)c2ccco2)S(=O)(=O)c2ccc(F)cc2)cc1 | -5.8 | 42.4* | 14.2 | 0.1 | 9.1
Cc1cc(C)n(CC2CC(=O)N(c3ccc(Cl)c(Cl)c3)C2=O)n1 (stereo unspecified) | -16.7 | 21.3 | 15.7 | 53.8* | 17.7
CNCc1cc2ccc(C)cc2[nH]c1=O | -21.2 | 8.9 | -0.1 | 44.8* | 5.6
COc1ccc(S(=O)(=O)n2nc(-c3ccc(Cl)cc3)cc2N)cc1OC | -5.1 | 4.5 | 6.9 | 47.7* | -4.3
Cc1ccc(S(=O)(=O)ON2C(=O)c3ccccc3C2=O)c(C)c1 | -10.7 | 61.6* | 46.5* | 13.4 | 57.3*
CCN(C(=O)CSc1nnc(-c2ccc(Cl)cc2)n1C)C1CCS(=O)(=O)C1 (stereo unspecified) | -5.8 | 2.5 | -0.3 | -10.0 | -4.3
CCN(CC)c1ccc(C(=O)OCc2c(C)noc2C)cc1 | -19.2 | -5.1 | 6.8 | 0.5 | 2.4
COc1cccc(Nc2nc(N)nc(CCl)n2)c1 | 8.6 | -15.2 | -1.9 | -5.4 | -5.0
COC(=O)c1ccc(NCC(=O)Nc2cc(C)cc(C)c2)cc1 | -3.5 | 11.2 | 57.2* | 24.8 | 33.5
SMILES | Furin inh | thrombin 1536 | FXIIa inh | hK5 inh | FXIa inh 1536
O=C1CC(=O)CC(c2ccccc2)C1 | -8.1 | -8.4 | 4.2 | -1.6 | -2.9
CC1(C)CC(=O)C(C=Nc2ccc(Cl)cn2)=C(O)C1 | 53.1* | 1.0 | -2.5 | -24.3 | -5.8
N#CCCn1c(SCC(=O)Nc2ccc(N3CCOCC3)cc2)nc2ccccc21 | -9.5 | -1.2 | 13.2 | -21.2 | 5.0
CC(C)Cn1c(-c2ccccc2)nc2ccccc2c1=O | 4.6 | 1.1 | 41.6* | -3.4 | 32.0
COc1ccccc1NC(=O)c1sc2ncn(Cc3ccc(C)cc3)c(=O)c2c1C | -13.6 | 99.1* | 17.4 | 30.0 | 29.1
O=C(NCc1ccccc1)NC(=O)c1ccncc1 | -13.2 | 3.5 | 18.5 | 40.1* | 3.0
CCC(=O)n1nc(-c2cccnc2)nc1NCc1cccs1 | -22.6 | 100.1* | 11.2 | 2.3 | 1.9
N#Cc1c(NC(=O)CCn2cnc3ccccc3c2=O)oc(-c2ccccc2)c1-c1ccccc1 | 28.3* | -42.8 | -0.8 | -17.5 | -3.2
Cc1ccc(NC(=O)CSc2nnc(-c3ccc(S(=O)(=O)N4CCOCC4)cc3)n2C)cc1 | -21.8 | -8.1 | -5.5 | 2.0 | -5.1
COc1cc(C(=O)NC2CCCc3ccccc32)ccc1OCC(=O)Nc1ccc(F)cc1 (stereo unspecified) | -16.9 | -5.3 | 8.2 | -14.1 | -0.6
Cc1cccc(OCC2CCCN(Cc3nc(C4CC4)no3)C2)c1 (stereo unspecified) | -20.1 | 0.3 | 16.0 | 4.5 | 3.5
CN(C)S(=O)(=O)Oc1ccsc1C(=O)Nc1cccc(Cl)c1 | -11.9 | -0.6 | 47.3* | 5.6 | 19.4
CCCCS(=O)(=O)c1sc2nc3c(cc2c1N)CCCC3 | -29.3 | 13.9 | 15.9 | 42.2* | 3.3
O=[N+]([O-])c1cc2c(cc1Br)CCN2 | 0.7 | -8.1 | 10.1 | -3.4 | 1.2
O=S(=O)(c1ccc(Cl)cc1)N1CCN(c2ncccn2)CC1 | -19.8 | 0.7 | 9.3 | 1.6 | 1.0
CC(C)c1ccc(N(CC(=O)N/N=C/c2ccc(OC3CSC3)cc2)S(=O)(=O)c2ccccc2)cc1 | -5.5 | 59.2* | -4.1 | 22.4 | -10.7
CC(=O)N(c1ccc(Cl)cc1)c1nc(C)cc(C)c1C#N | -15.4 | -3.5 | 4.2 | -1.8 | -5.9
CCCCNC(=O)CNC(=O)c1cccs1 | -11.5 | -5.0 | 9.9 | 0.9 | 3.5
Cc1[nH][nH]c(=O)c1C(c1cc([N+](=O)[O-])ccc1O)c1c(C)[nH][nH]c1=O | -8.0 | 22.6 | 7.9 | 57.3* | 13.3
O=C1c2ccccc2C(=O)N1CCc1nc2ccccc2c(=O)n1Cc1ccco1 | -9.2 | 10.6 | 28.6 | 57.1* | 2.5
CN(C)CCNc1ncnc2c1sc1nc(-c3ccccc3)c3c(c12)CCCC3 | -3.2 | 17.5 | 42.5* | 17.7 | 24.8
CCCC(=O)n1nc(-c2cccnc2)nc1NCc1ccccc1 | -19.6 | 100.2* | 10.2 | 2.1 | -2.2
Fc1ccccc1NC(=S)N1CCN(Cc2ccccc2)CC1 | -11.9 | -8.1 | -3.6 | -6.3 | -5.3
CCOC(=O)n1c(=O)n(Cc2ccccc2)c2ccccc21 | -17.9 | 1.0 | 13.2 | -4.1 | 4.1
COc1ccc(-n2c(O)c(C=Nc3ccccc3)c3ccccc3c2=O)cc1 | -30.3 | 40.2* | 9.2 | 2.6 | -1.8
N#Cc1c(NC(=O)CCN2C(=O)c3ccccc3C2=O)oc(-c2ccccc2)c1-c1ccccc1 | -7.0 | -0.2 | 9.7 | 14.2 | 1.5
